Calls of active or inactive are those of the source. No cut-off for these calls is given here.

The values below come from ChEMBL document CHEMBL1153806, “Preclinical efficacy of a carboxylesterase 2-activated prodrug of doxazolidine” (J Med Chem, 2009).

Series [1] deals with Mus musculus. Description: Toxicity in athymic nude mouse xenografted with human NCI-H1435 cells expressing CES2 gene assessed as lipid […] in hepatocytes administered with six iv injection of 3 to 4 mg/kg by hematoxylin/eosin staining-based microscopy. Also on record: dose 3-4 mg/kg, route intravenous. The class given is organism-based, Hepatocyte. In a few lines:
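Female athymic nude mice, 4–6 weeks old, 10 per group. About 2 × 10⁶ H1435 cells were implanted s.c. into the left flank. I.v. tail-vein doses (Dox-equivalent) were given on days 7, 14, 21, 56, 63 and 70 in 5% DMSO/95% D5W. At sacrifice, organs were fixed in 10% formalin for 24 h and paraffin-embedded. Sections were cut at 4 µm and stained with hematoxylin/eosin for microscopy.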

Series [2] deals with Mus musculus. As to the kind of experiment: Toxicity in athymic nude mouse xenografted with human NCI-H1435 cells expressing CES2 gene assessed as occurrence of fatty liver administered with six iv injection of 2.5 mg/kg by hematoxylin/eosin staining-based microscopy. Also on record: dose 2.5 mg/kg, route intravenous. The class given is organism-based. Particulars: in vivo. In a few lines: (§1)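 Hearts and livers taken from the H1435 nude-mouse study (six i.v. injections) after CO₂/cervical dislocation. Fixed in 10% formalin for 24 h, paraffin-embedded, and cut at 4 µm. Slides deparaffinized in xylene and ethanol, stained with Mayer's hematoxylin for 2 min, blued in 1% ammonium hydroxide, and counterstained with eosin for 30 s. Examined by light microscopy.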

In series [3] the test system is NCI-H1435. Description: Antitumor activity against human NCI-H1435 cells expressing CES2 gene xenografted in athymic nude mouse assessed as inhibition of tumor growth at 2.5 mg/kg, iv administered on day 7, 14 and 21 after tumor implantation. Also on record: dose 2.5 mg/kg. It is filed as functional, organism-based. In a few lines: (§2)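 Athymic nude females, 4–6 weeks old, given ~2 × 10⁶ H1435 cells s.c. in the left flank on day 0; 10 mice/group. I.v. tail-vein doses (Dox-equivalent mg/kg) in 5% DMSO/95% D5W on days 7, 14 and 21, with all groups retreated on days 56, 63 and 70; vehicle controls. Caliper volume π × short² × long/6. Cube roots analysed with day-7 size as baseline covariate, by period.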

Series [4] deals with Mus musculus. As to the kind of experiment: Toxicity in athymic nude mouse xenografted with human NCI-H1435 cells expressing CES2 gene assessed as uniformity in punktate staining pattern of hepatocytes administered with six iv injection of 2.5 mg/kg by hematoxylin/eosin staining-based microscopy. It is filed as organism-based, Hepatocyte. Also on record: dose 2.5 mg/kg, route intravenous. In a few lines:
as §1

Series [5] in a line: Toxicity in NOD/SCID mouse xenografted with human HepG2 cells expressing CES2 gene assessed as mortality rate at 3 mg/kg, iv administered on day 7, 14 and 21 after tumor implantation. It is filed as organism-based. On the set-up: dose 3 mg/kg, route intravenous. Particulars: in vivo, read-out: Activity. An outline of the steps: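 Female NOD/SCID mice, 4–6 weeks old, 10 per group. About 1.5 × 10⁷ N-Hep G2 cells were injected s.c. into the left flank. Tail-vein i.v. dosing (mg/kg Dox-equivalent weight) was given on days 7, 14 and 21. Vehicle was 5% DMSO/95% D5W, and controls received vehicle only. Body weight was measured weekly over the first 5 weeks. Survival was followed to study end.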

For series [6], the system named is Mus musculus. As to the kind of experiment: Toxicity in NOD/SCID mouse xenografted with human HepG2 cells expressing CES2 gene assessed as occurrence of diarrhea at 3 mg/kg, iv administered on day 7, 14 and 21 after tumor implantation. The class given is organism-based. On the set-up: dose 3 mg/kg, route intravenous. The note with it: in vivo.
Series [7] relates to Mus musculus. As to the kind of experiment: Toxicity in athymic nude mouse xenografted with human NCI-H1435 cells expressing CES2 gene assessed as vacuolar degeneration of kidney tissue administered with six iv injection of 2.5 mg/kg by hematoxylin/eosin staining-based microscopy. It is filed as organism-based. Also on record: dose 2.5 mg/kg, route intravenous. The note with it: in vivo. An outline of the steps:
(§3)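 Kidney and ileum taken from the H1435 nude-mouse study (six i.v. injections). Formalin-fixed for 24 h, paraffin-embedded, and cut into 4 µm sections. Sections deparaffinized in xylene, rehydrated through an ethanol series, stained in Harris hematoxylin for 50 s with eosin, then dehydrated and mounted. Morphology assessed by microscopy.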

The test system of series [8] is Mus musculus. Description: Toxicity in athymic nude mouse xenografted with human NCI-H1435 cells expressing CES2 gene assessed as appearance of fibrotic damage in heart tissue administered with six iv injection of 2.5 mg/kg by hematoxylin/eosin staining-based microscopy. Also on record: dose 2.5 mg/kg, route intravenous. It is filed as organism-based. The note with it: in vivo. An outline of the steps:
as §1

Series [9] relates to HepG2. As to the kind of experiment: Antitumor activity against human HepG2 cells expressing CES2 gene xenografted in NOD/SCID mouse assessed as inhibition of tumor growth at 4 to 5 mg/kg, iv administered on day 7, 14 and 21 after tumor implantation. The class given is functional, organism-based. In a few lines:
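NOD/SCID females, 4–6 weeks old, each given ~1.5 × 10⁷ N-Hep G2 cells s.c. in the left flank; 10 mice/group. Dosed i.v. by tail vein on days 7, 14 and 21, in mg/kg Dox-equivalent, from DMSO diluted into D5W (5% DMSO/95% D5W), 100 µL/mouse. Vehicle-only controls. The 3 mg/kg group was redosed at 5 mg/kg on days 45 and 52. Tumor volume (π × short diameter² × long diameter/6) measured weekly.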

For series [10], the system named is Mus musculus. Description: Toxicity in athymic nude mouse xenografted with human NCI-H1435 cells expressing CES2 gene assessed as myofibril disorganization and vacuolization of heart tissue administered with six iv injection of 2.5 mg/kg by hematoxylin/eosin staining-based microscopy. It is filed as organism-based. Also on record: dose 2.5 mg/kg, route intravenous. Particulars: in vivo. An outline of the steps:
as §1

For series [11], the system named is NCI-H1435. As to the kind of experiment: Antitumor activity against human NCI-H1435 cells expressing CES2 gene xenografted in pentyl PABC-doxazolidine-pretreated athymic nude mouse assessed as inhibition of tumor growth at 2.5 mg/kg, iv administered on day 70 after tumor implantation. The class given is functional, organism-based. On the set-up: dose 2.5 mg/kg. An outline of the steps:
as §2

Series [12] has as its system NCI-H1435. Description: Antitumor activity against human NCI-H1435 cells expressing CES2 gene xenografted in pentyl PABC-doxazolidine-pretreated athymic nude mouse assessed as inhibition of tumor growth at 2.5 mg/kg, iv administered on day 56 after tumor implantation. On the set-up: dose 2.5 mg/kg. The class given is functional, organism-based. In a few lines:
as §2

Series [13] concerns Mus musculus. Description: Toxicity in athymic nude mouse xenografted with human NCI-H1435 cells expressing CES2 gene assessed as occurrence of cardiomyocyte necrosis administered with six iv injection of 2.5 mg/kg by hematoxylin/eosin staining-based microscopy. It is filed as organism-based. On the set-up: dose 2.5 mg/kg, route intravenous. The note with it: in vivo. In a few lines:
as §1

In series [14] the test system is NCI-H1435. As to the kind of experiment: Antitumor activity against human NCI-H1435 cells expressing CES2 gene xenografted in athymic nude mouse assessed as reduction in tumor size at 2.5 mg/kg, iv administered on day 7, 14 and 21 after tumor implantation. The class given is functional, organism-based. On the set-up: dose 2.5 mg/kg. An outline of the steps:
as §2

Series [15] relates to Mus musculus. As to the kind of experiment: Toxicity in athymic nude mouse xenografted with human NCI-H1435 cells expressing CES2 gene assessed as vacuolar damage in ileum administered with six iv injection of 2.5 mg/kg by hematoxylin/eosin staining-based microscopy. The class given is organism-based. Also on record: dose 2.5 mg/kg, route intravenous. Particulars: in vivo. An outline of the steps:
as §3

For series [16], the system named is Mus musculus. Description: Toxicity in athymic nude mouse xenografted with human NCI-H1435 cells expressing CES2 gene at 3 to 4 mg/kg, iv administered on day 7, 14 and 21 after tumor implantation. The class given is organism-based. On the set-up: dose 3-4 mg/kg, route intravenous. The note with it: in vivo.
For series [17], the system named is Mus musculus. Description: Toxicity in athymic nude mouse xenografted with human NCI-H1435 cells expressing CES2 gene assessed as inflammatory cell infiltration in ileum administered with six iv injection of 2.5 mg/kg by hematoxylin/eosin staining-based microscopy. It is filed as organism-based. Particulars: in vivo. On the set-up: dose 2.5 mg/kg, route intravenous. An outline of the steps: as §3

In series [18] the test system is NCI-H1435. As to the kind of experiment: Antitumor activity against human NCI-H1435 cells expressing CES2 gene xenografted in athymic nude mouse assessed as slowing of tumor growth at 2.5 mg/kg, iv administered as three weekly infusion from day 21 to 56 after tumor implantation. It is filed as functional, organism-based. Also on record: dose 2.5 mg/kg. An outline of the steps: as §2

The test system of series [19] is Mus musculus. As to the kind of experiment: Toxicity in athymic nude mouse xenografted with human NCI-H1435 cells expressing CES2 gene assessed as occurrence of diarrhea at 3 to 4 mg/kg, iv administered on day 7, 14 and 21 after tumor implantation. The class given is organism-based. On the set-up: dose 3-4 mg/kg, route intravenous. The note with it: in vivo.
Series [20] has as its system NCI-H1435. As to the kind of experiment: Antitumor activity against human NCI-H1435 cells expressing CES2 gene xenografted in pentyl PABC-doxazolidine-pretreated athymic nude mouse assessed as inhibition of tumor growth at 2.5 mg/kg, iv administered on day 63 after tumor implantation. It is filed as functional, organism-based. On the set-up: dose 2.5 mg/kg. In a few lines: as §2

Regarding `COc1cccc2c1C(=O)c1c(O)c3c(c(O)c1C2=O)C[C@@](O)(C(=O)CO)C[C@@H]3O[C@H]1C[C@@H]2NCO[C@@H]2[C@H](C)O1` [DOXAZOLIDINE], in series [1], the Activity result is “Toxic”.

Turning to `COc1cccc2c1C(=O)c1c(O)c3c(c(O)c1C2=O)C[C@@](O)(C(=O)CO)C[C@@H]3O[C@H]1C[C@H](N)[C@H](O)[C@H](C)O1` [DOXORUBICIN], the Activity entry is on record as “Non-toxic” in series [2]; “Non-toxic” in series [4]; “Toxic” in series [1]; “Non-toxic” in series [6]; “Toxic” in series [7]; “Toxic” in [8]. Further, the Activity result in [10] was “Toxic”; in series [13], “Toxic”; in [15], “Non-toxic”; in series [16], “Non-toxic”; in [17], “Non-toxic”; in series [19], “Non-toxic”. Moreover, the inhibition entry in series [3] and in series [9] was “Active” in each case. Moreover, in series [5], the mortality worked out at 70%. Besides, the inhibition result in series [11], in [12] and in series [20] was “inactive” in each case. In addition, the result in [14] and in series [18] was Active.
